According to paper PMC5969509 (Chemical Science, 2018):
Read-outs that look alike come from different tables or passages of the source. Positions of bridges follow the written chain, without caps; N, C: chain ends. Non-standard residues stand in square brackets, D forms with d. Residues, ends and D or L forms follow the SMILES beside them.

Legend:
KDM4A = assay: Biolayer interferometry, binding to KDM4A; design: species or system human; details: BLI, 3-fold dilution series
In short: (§1)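 Recombinant protein (tPHD2HisBio or KDM4A) was expressed in E. coli BL21 (DE3) and loaded onto biosensors. Binding was measured by biolayer interferometry as cycles of association and dissociation across a dilution series of test peptide. A DMSO-only sensor included in each run was subtracted to correct for drift, and the traces were fitted globally.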

tPHD2 = tPHD2 (Homo sapiens, UniProt Q9GZT9); assay: Biolayer interferometry, tPHD2 immobilised via N-terminal His-tag; format: binding; details: BLI; tPHD2 denatured chemically or thermally
[1] = molecular target: tPHD2HisBio (catalytic domain of PHD2, residues 181-426) (Homo sapiens, UniProt Q9GZT9); assay: Biolayer interferometry, tPHD2HisBio immobilised via C-terminal biotin; format: binding
In short: as §1

[2] = molecular target: catalytic domain of PHD2 (residues 181–426, tPHD2) with N-terminal His-tag and C-terminal biotinylation (tPHD2_(HisBio)) (human) (UniProt Q9GZT9); assay: BLI
[3] = molecular target: catalytic domain of PHD2 (residues 181–426, tPHD2) with N-terminal His-tag and C-terminal biotinylation (tPHD2_(HisBio)) (human) (UniProt Q9GZT9); assay: BLI; remark: listed apart in the source
PHD2 = assay: 3CBt capture; format: binding, human
PHD3 = assay: 3CBt capture; format: binding, human; details: 3CBt 26 µM
PHD2:HIF1-α complex = assay: 3CBt capture of PHD:HIF1-α complex from RCC4 cell lysates; format: binding; details: RCC4 cells in hypoxia, 3CBt 52 µM, western blot
PHD1 = assay: 3CBt capture; format: binding, human; details: protein 10 µM, 3CBt 26 µM, Coomassie SDS-PAGE

Chain of tPHD2HisBio (catalytic domain of PHD2, residues 181-426) (Q9GZT9 181-426): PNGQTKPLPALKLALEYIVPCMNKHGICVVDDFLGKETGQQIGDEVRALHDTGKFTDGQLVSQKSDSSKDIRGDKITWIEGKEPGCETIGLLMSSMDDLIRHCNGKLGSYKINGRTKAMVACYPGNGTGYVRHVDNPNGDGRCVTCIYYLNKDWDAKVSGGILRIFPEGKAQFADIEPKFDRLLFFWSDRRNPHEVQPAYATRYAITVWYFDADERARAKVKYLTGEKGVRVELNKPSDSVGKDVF
Chain of catalytic domain of PHD2 (residues 181–426, tPHD2) with N-terminal His-tag and C-terminal biotinylation (tPHD2_(HisBio)) (human) (Q9GZT9 181-426): as above
Chain of tPHD2 (Q9GZT9 181-426): as above

With CC(C)C[C@@H]1NC(=O)[C@H](Cc2c[nH]c3ccccc23)NC(=O)[C@H](C(C)C)NC(=O)[C@@H](Cc2ccc(O)cc2)NC(=O)CSC[C@@H](C(N)=O)NC(=O)[C@H]([C@@H](C)O)NC(=O)[C@H](CCCNC(=N)N)NC(=O)[C@H](CO)NC(=O)[C@H](CC(C)C)NC(=O)[C@H](C(C)C)NC(=O)[C@H](Cc2c[nH]c3ccccc23)NC(=O)[C@H]([C@@H](C)O)NC(=O)[C@H](CC(=O)O)NC(=O)[C@H]([C@@H](C)O)NC1=O [3C] ({CH2CO}-[dY]VWLTDTWVLSRTC-NH2; thioether N-14) the “binding to KDM4A” value (KDM4A) was “almost no detectable binding”, the “binding to denatured tPHD2” value (tPHD2) was “abolished” and the Kd [1] was 0.00027 µM. The “dissociative half-life t1/2” value ([1]; BLI, C-terminal biotin immobilisation) was 1.13 h.

“C-terminal oxygen dependent domain (CODD), a fragment peptide of HIF1-α” showed a Kd [2] of 5.2 µM and a Kd [3] of 6.3 µM.

For “DYVWL T DT W VL SRTCGSGSGSZ (sidechain bridge or staple) [3CBt]”, the “capture of endogenous PHD2 from Hep3B cell lysates” value (PHD2; hypoxic (1% O2) Hep3B cells, western blot, 3CBt 13 µM) was “could be captured”, the “recovery of recombinant full-length PHD2” value (PHD2; protein 10 µM, 3CBt 26 µM, Coomassie SDS-PAGE) was “recovered in a 3CBt-dependent manner” and the “recovery of isolated recombinant tPHD2” value (PHD2; streptavidin magnetic beads, Coomassie SDS-PAGE, tPHD2 100 nM, 3CBt 520 nM) was “High levels of tPHD2 recovery”. The “capture of endogenous PHD3 from Hep3B cell lysates” value (PHD3; hypoxic conditions, western blot) was “able to affinity purify”, the “capture of recombinant full length PHD3” value (PHD3; protein 10 µM, Coomassie SDS-PAGE) was “able to capture” and the “co-purification of HIF1-α and PHDs at endogenous levels” value (PHD2:HIF1-α complex) was “could co-purify HIF1-α and PHDs at endogenous levels”. For the same compound, the “capture of recombinant full length PHD1” value (PHD1) was “able to capture”.
